From PubChem BioAssay
Sampled rows, rich in hits. Any-hit rate of the full collection: about 3%.
NPR2 activator: human GC-B receptor activators, primary screen, HEK293 GC-B cells, cGMP TR-FRET, EC30 CNP; Atrial natriuretic peptide receptor 2 (Homo sapiens), P20594; 0% at EC30 CNP, 100% saturating CNP; activation, % at 10 µM; 370,000 compounds, 0.11% hits; AID 1920062, 2024;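 active means activation at 10 µM reaching about 35% in either raw or pattern-adjusted values, limit read from the data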
JMJD2C inh: inhibitors of GASC-1 histone demethylase, primary screen, biochemical, fluorescence, DELFIA europium | AID 2099, 2009 | GST-JMJD2C(1-420) H3K9me3 demethylation | 330,000 compounds, 0.069% hits | inhibition, % at 2.35 µM;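 active means more than half of a compound's replicate wells show inhibition beyond 50%, single wells judged on their own value; inconclusive means some, but no more than half, of replicates pass 50% inhibition; inactive means no replicate passes 50% inhibition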;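 further: signal counts dimethyl H3K9 product captured on neutravidin plate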
Hep lipid drop: inhibitors of hepatocyte lipid droplet formation, primary screen, imaging, high-throughput imaging, BODIPY stain; AML12 mouse hepatocytes, oleate lipid droplets; inhibition, % at 6.5 µM; 240,000 compounds, 0.4% hits; AID 1656, 2009;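 active means lipid droplet intensity inhibited by at least 50%, with more than 500 cells counted; inconclusive means wells with under 300 cells, treated as cytotoxic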
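Test system: AML12 hepatocytes (mouse); reagent: oleate loading, 100 µM; dosing: one dose, 6.5 µM compound; incubation: overnight exposure; signal: fluorescence imaging, 20x objective, two fields per well; read-out basis: % inhibition of corrected integrated BODIPY droplet signal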
GC-A act: GC-A stimulated cGMP production enhancers – HEK293 GC-A cells, cGMP TR-FRET, EC30 ANP, primary screen. 0% at EC30 ANP, 100% saturating ANP. activation, % at 10 µM. 370,000 compounds, 0.14% hits. AID 1671463, 2021; in the data active means activation above about 40%
NR3A LBD binder: binders of NR3A ligand-binding domain, primary screen, biophysical, differential scanning fluorimetry, uHTS; 340,000 compounds, 2.5% hits; AID 1259313, 2017; Glutamate receptor ionotropic, NMDA 3A (GRIN3A) ligand-binding domain; NR3A LBD differential scanning fluorimetry, Tm shift; 0% = protein alone, 100% = glycine-bound protein; Tm shift relative to glycine control, % at 25 µM;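 active means melting temperature shift of at least 10% of the positive control shift, at one fixed dose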
aDG glyco up: activators of alpha-DG glycosylation, primary screen, uHTS, Pro5-aDG cells, AlphaScreen | alpha-DG glycosylation AlphaScreen (IIH6); 0% Pro5, 100% B10-LARGE cell signal | activation, % at 10 µM | 360,000 compounds, 0.22% hits | AID 624168, 2012;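 active means activation of at least 8% versus controls, or a plate z-score of at least 8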;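 further: Pro5 are CHO cells carrying HIG-tagged alpha-DG that lacks glycosylation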
Large screens that a line does not name were inactive.

COc1cc(/C=C2/C(=N)N3C=CSC3=NC2=O)ccc1OCCCOc1ccccc1C	NR3A LBD binder 18 (no result: Hep lipid drop)
O=C1OCCN1C(=O)[C@H]1[C@H](c2ccc(F)cc2)C(c2cccc(Cl)c2)=NN1c1ccc(Br)cc1	NR3A LBD binder 25 (no result: JMJD2C inh, Hep lipid drop)
COC(=O)[C@]12C[C@H](CC(=O)NCC34CC5CC(CC(C5)C3)C4)C(=O)N(CCc3ccc(OC)c(OC)c3)C1=C[C@H](C(C)(C)C)O[C@@H]2C	none (no result: JMJD2C inh, Hep lipid drop, NR3A LBD binder, aDG glyco up)
CC(C)N(Cc1cn(Cc2ccccc2)nn1)S(=O)(=O)c1ccc(F)cc1Br	none (no result: JMJD2C inh, Hep lipid drop, NR3A LBD binder, aDG glyco up)
O=C(CN1CCN(S(=O)(=O)c2ccccc2)CC1)N1CCCCC1	none (no result: Hep lipid drop)
O=C(CN1C(=O)NC(Cc2ccccc2)C1=O)Nc1ccc(OC(F)F)cc1 (stereo not drawn)	none (no result: Hep lipid drop)
CC1(C)Cc2c(sc3c2c(=N)n(Cc2ccco2)c(=O)n3Cc2ccc(Cl)cc2)CO1	NPR2 activator 35 (no result: Hep lipid drop)
CC(C)C[C@@H]1COc2cc(F)ccc2S(=O)(=O)N1C	none (no result: JMJD2C inh, Hep lipid drop, NR3A LBD binder, aDG glyco up)
COC(=O)[C@@]1(Sc2ccc(C)cc2)CC(=O)N(c2ccccc2)[C@@H]1c1ccccc1	none (no result: JMJD2C inh, Hep lipid drop, NR3A LBD binder)
c1ccc(C(c2ccccc2)c2nc(-c3cccnc3)no2)cc1	NR3A LBD binder 16 (no result: Hep lipid drop)
CC(=O)c1cc(-c2cc(C(F)(F)F)cc(C(F)(F)F)c2)c(=O)n2c1CCC2	none (no result: JMJD2C inh, Hep lipid drop, NR3A LBD binder, aDG glyco up)
O=C(NC(Cc1c[nH]c2ccccc12)C(=O)O)c1cccs1 (stereo not drawn)	none
O=C(Nc1cccc(O)c1)c1ccc(NC(=O)c2cccs2)cc1	NR3A LBD binder 37
CCOc1ccc2nc(NC(=O)CSc3ccc(Cl)cc3)sc2c1	NR3A LBD binder 10
O=c1cc(N2CCN(c3ccnc4cc(Cl)ccc34)CC2)[nH]c(=O)n1C1CCCCC1	none (no result: JMJD2C inh, Hep lipid drop, NR3A LBD binder, aDG glyco up)
CC(/C=C1\SC(=S)N(CCC(=O)Nc2ccccc2O)C1=O)=C\c1ccccc1	NR3A LBD binder 20
Oc1cc(O)cc(C=Cc2ccc(O)c(O)c2)c1	none (no result: JMJD2C inh, Hep lipid drop, NR3A LBD binder, aDG glyco up)
COc1ccc(NC(=O)c2ccc(F)cc2)cc1S(=O)(=O)Nc1cc(C)ccc1Br	NR3A LBD binder 21
C=CCN1C(=O)[C@@H](CC(=O)N2CCOCC2)[C@]2(C(=O)OC)CCCCC=C12	none (no result: JMJD2C inh, Hep lipid drop, NR3A LBD binder, aDG glyco up)
CCOc1ccc(S(=O)(=O)N2CCOCC2)cc1NC(=O)CSCC(=O)Nc1ccc(C)cc1	NR3A LBD binder 11.1
Cc1ccc(/C=N/NC(=O)c2nnn(-c3nonc3N)c2CSc2ccccc2)s1	NR3A LBD binder 30
Cn1c(SSc2ccc(-c3cccnc3)n2C)ccc1-c1cccnc1	none (no result: JMJD2C inh, Hep lipid drop)
O=C(CCCN1C(=O)/C(=C\c2cccs2)SC1=S)Nc1cccnc1	NR3A LBD binder 13
CCCC1S/C(=N/N=C/c2ccc(OC)cc2)N(Cc2ccccc2)C1=O (stereo not drawn)	NR3A LBD binder 10.2
CSc1nc2ccc(NC(=O)c3cccs3)cc2s1	NR3A LBD binder 20 (no result: Hep lipid drop)
O=C(NCc1ccco1)O[C@H]1CC[C@@]23CCCN2C(=O)CCC[C@H]3C1	none (no result: JMJD2C inh, Hep lipid drop, NR3A LBD binder, aDG glyco up)
Cc1cccc(NS(=O)(=O)c2ccc3[nH]c(=O)cc(C(=O)OC(C)C(=O)Nc4ccc([N+](=O)[O-])cc4)c3c2)c1 (stereo not drawn)	NR3A LBD binder 11
CC(=O)Nc1ccc(Nc2nc(-c3ccccc3)nc3ccccc23)cc1	NR3A LBD binder 11.6
CCOC(=O)Cc1csc(NC(=O)NC2(C(F)(F)F)Oc3cc(Cl)c(Cl)cc3O2)n1	NR3A LBD binder 11
Cc1nn(-c2ccccc2)c(C)c1C=NNC(=O)CSc1nc2ccccc2n1C	none (no result: JMJD2C inh, Hep lipid drop, NR3A LBD binder, aDG glyco up)
Cc1[nH]c2ccccc2c1/C=N/NC(=O)c1cccc(S(=O)(=O)Nc2ccccc2Cl)c1	NR3A LBD binder 24
O=C(N/N=C/c1c[nH]c2c1ccc1ccccc12)c1ccc([N+](=O)[O-])cc1	NR3A LBD binder 39
O=C(NC(=S)Nc1ccccc1Br)C1CCCCC1	NR3A LBD binder 13 (no result: Hep lipid drop)
Cc1ccc(SCn2nnc3ccccc3c2=O)c(C)c1	none
CCOC(=O)C1=C(N)Oc2cc(O)ccc2C1c1cccnc1 (stereo not drawn)	none (no result: Hep lipid drop)
COc1ccc2nc(NC(=O)CSc3ccccc3)sc2c1	NR3A LBD binder 31
O=C(O)c1ccc(NC(=O)c2cccc(NC(=O)c3cccs3)c2)cc1	none (no result: NPR2 activator, GC-A act)
COc1ccc(CNS(=O)(=O)c2ccc(S(=O)(=O)NC3CC3)cc2)cc1	none
CCN1C2=NCCCN2c2ccccc21	NR3A LBD binder 11 (no result: Hep lipid drop)
N#CCC[C@@H]1CC[C@]2(CCCN(C(=O)C3CCCC3)C2)O1	none (no result: JMJD2C inh, Hep lipid drop, NR3A LBD binder, aDG glyco up)
COCCCn1c(-c2ccc(Cl)cc2)n[nH]c1=S	none
CSc1nsc(SCC(=O)N2CCN(c3ccccc3)CC2)n1	NR3A LBD binder 11
CC(C)(C)OC(=O)N1CCC(NC(=O)c2[nH]cnc2C(=O)Nc2ccccc2)CC1	none (no result: Hep lipid drop)
COC(=O)c1cc(C(c2ccccc2O)C2CCC(C)(C)O2)n2ccccc12 (stereo not drawn)	none (no result: JMJD2C inh, Hep lipid drop, NR3A LBD binder, aDG glyco up)
Oc1ccccc1/C=N/NC(=S)NCCc1ccccc1	NR3A LBD binder 27.7
Cc1noc(NS(=O)(=O)c2ccc(NC(=O)CCN3C(=O)c4ccccc4C3=O)cc2)c1C	NR3A LBD binder 14
O=C(Nc1cccc(-c2nc3ccccc3s2)c1)c1cc(=O)c2ccccc2o1	none
Cc1ccc(NC(=O)c2ccc(Nc3ccccc3F)nc2)cc1	NR3A LBD binder 30
COc1ccccc1NC(=O)Nc1nc(CC(=O)Nc2ccc(N(C)C)cc2)cs1	NR3A LBD binder 24.4 (no result: Hep lipid drop)
Cc1ccc(C(=O)OCC(=O)c2c[nH]c3ccccc23)cc1	none
COc1cc(/C=N/NC(=O)c2ccncc2)ccc1OCC(=O)Nc1cccc([N+](=O)[O-])c1	none
Nc1[nH]c(=O)[nH]c(=O)c1N=Nc1cccc(Cl)c1	NR3A LBD binder 16
CC1(C)C2CC[C@]3(C)C(CC=C4[C@@H]5C[C@@](C)(CO)[C@@H](O)C[C@]5(C(=O)O)CC[C@]43C)[C@@]2(C)CC[C@@H]1O (stereo partly drawn)	none (no result: NPR2 activator, Hep lipid drop, GC-A act)
O=[N+]([O-])c1ccc(Nc2nc(N/N=C/c3cccc(F)c3)nc(N3CCCC3)n2)cc1	NR3A LBD binder 25
CCN(c1ccccc1)S(=O)(=O)c1cc(C(=O)Nc2cccc(Cl)c2)ccc1F	NR3A LBD binder 15
COC(=O)[C@H](CC(C)C)N(CCCc1cn(Cc2ccc(C)cc2)nn1)S(=O)(=O)c1ccc(F)cc1Br	none (no result: JMJD2C inh, Hep lipid drop, NR3A LBD binder, aDG glyco up)
O=C(/C=C/c1ccccc1)NC(NC(=S)Nc1cc(Cl)ccc1Cl)C(Cl)(Cl)Cl (stereo not drawn)	NR3A LBD binder 30 (no result: Hep lipid drop)
COc1ccccc1NS(=O)(=O)c1cc(NC(=O)Nc2ccccc2)ccc1N1CCCCC1	NR3A LBD binder 20
COC(=O)c1c(-c2ccc(SC)cc2)sc2ccc(OC)cc12	NR3A LBD binder 13 (no result: Hep lipid drop)
Fc1ccc(NC(=S)NN=Cc2ccccc2Cl)cc1	none (no result: JMJD2C inh, Hep lipid drop)
